# Source: PubChem
# An excerpt weighted towards active compounds, which were near 3.6% of everything screened.
# PAFAH1B2 inh = PAFAH1B2 (human) inhibition; P68402; recombinant PAFAH1B2, FP-rhodamine activity probe, fluorescence polarization; inhibition, % at 3.39 µM; 340,000 tested, 1.2% active; AID 492953;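 active = inhibition above the mean of all tested compounds plus 3 SD, cut at about 24% in these data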;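 also: 0% = enzyme with DMSO and 100% = wells lacking PAFAH1B2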
# Target sequence (P68402 whole entry, looked up): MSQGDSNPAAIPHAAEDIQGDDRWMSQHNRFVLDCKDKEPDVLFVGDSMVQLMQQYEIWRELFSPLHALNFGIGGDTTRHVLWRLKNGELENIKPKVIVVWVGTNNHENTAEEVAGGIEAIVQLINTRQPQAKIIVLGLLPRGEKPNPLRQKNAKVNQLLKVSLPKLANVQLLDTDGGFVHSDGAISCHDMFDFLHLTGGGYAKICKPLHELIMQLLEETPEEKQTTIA
# pPAFAH FP inh = pPAFAH (human) enzyme inhibition; Q13093; recombinant pPAFAH, FP-rhodamine probe fluorescence polarization; inhibition, % at 3.39 µM; 330,000 tested, 1.5% active;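 active = inhibition above the mean inhibition across the screen plus 3 SD, cut at about 25% in these data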;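 also: inhibitors block binding of the rhodamine activity-based probe so polarization drops; 0% = enzyme with DMSO and 100% = wells lacking pPAFAH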
# IMP-1 inhibitor = inhibitors of Pseudomonas aeruginosa IMP-1 metallo-beta-lactamase; purified IMP-1, nitrocefin hydrolysis, epi-absorbance fluorescence; inhibition, % at 5.6 µM; 290,000 tested, 0.45% active;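 active = inhibition above the mean plus 3 SD of all compounds in the same screening run, cut at about 4.5% in these data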;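 also: 0% = IMP-1 with DMSO and 100% = DMSO wells lacking enzyme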
#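 system = purified recombinant IMP-1 beta-lactamase | amount = 0.2 nM IMP-1, as dispensed | medium = HEPES buffer pH 7.1 with ZnSO4 and Brij 35 | times = 25 °C, 15 min preincubation, 25 min reaction | detection = plate fluorescence quenching by hydrolysis product, ex 480/em 530 nm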
# PAFAH2 inh = inhibitors of human PAFAH2. Q99487. 340,000 tested, 0.99% active. inhibition, % at 3.39 µM. recombinant PAFAH2, FP-rhodamine activity probe, fluorescence polarization;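 active = inhibition above the mean over all tested compounds plus 3 SD, cut at about 30% in these data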;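 also: inhibitors block probe labeling of enzyme so polarization drops; 0% = enzyme with DMSO and 100% = wells lacking PAFAH2 protein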
# PAFAH1B3 FP inh = PAFAH1B3 (human) inhibition | Q15102 | recombinant PAFAH1B3, FP-rhodamine probe, fluorescence polarization | inhibition, % at 3.39 µM | 340,000 tested, 0.28% active;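 active = inhibition above the screen-wide average of all tested compounds plus 3 SD, cut at about 25% in these data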;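 also: 0% = enzyme with DMSO only and 100% = wells lacking PAFAH1B3 protein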
# Target sequence (Q15102 whole entry, looked up): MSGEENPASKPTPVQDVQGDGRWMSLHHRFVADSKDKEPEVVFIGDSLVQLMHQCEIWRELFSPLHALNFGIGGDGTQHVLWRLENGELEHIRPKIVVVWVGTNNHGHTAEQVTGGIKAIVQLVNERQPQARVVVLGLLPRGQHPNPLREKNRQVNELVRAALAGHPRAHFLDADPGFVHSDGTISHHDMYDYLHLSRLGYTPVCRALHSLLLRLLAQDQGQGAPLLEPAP
# VIM-2 inh = inhibitors of Pseudomonas aeruginosa VIM-2 metallo-beta-lactamase; purified VIM-2, nitrocefin hydrolysis, epi-absorbance fluorescence; 290,000 tested, 0.89% active; inhibition, % at 5.6 µM;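 active = inhibition above the mean of all tested compounds plus 3 SD, cutoff set per screening run, cut at about 7.5% in these data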;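 also: red hydrolysis product quenches plate fluorescence so inhibitors raise well fluorescence; 0% = enzyme with DMSO and 100% = DMSO without enzyme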
# * marks the source's active call; other numbers are inactive results; nt = not tested or not shown.
SMILES,PAFAH1B2 inh,pPAFAH FP inh,IMP-1 inhibitor,PAFAH2 inh,PAFAH1B3 FP inh,VIM-2 inh
COC1CC(OC2CCC3(C)C(CCC4C3CCC3(C)C(C5=CC(=O)OC5)C(OC(C)=O)CC43O)C2)OC(C)C1OC1OC(COC2OC(CO)C(O)C(O)C2O)C(O)C(O)C1O (configuration not stated),nt,-1,nt,nt,nt,nt
CC1CCCCC1NC(=O)CNC(=S)N1CC2CC(C1)c1cccc(=O)n1C2 (configuration not stated),-1,8,-1,8,5,0
O=C(Oc1ccc([N+](=O)[O-])cc1)N1CCC(N2CCCCC2)CC1,1,34*,1,19,-2,-1
NC(Cc1cc(O)c(O)cc1O)C(=O)O (configuration not stated),nt,84*,nt,nt,nt,nt
CCOc1cc2c(cc1OCC)-n1cccc1C(c1ccccc1F)NC2 (configuration not stated),0,-4,0,4,2,0
CN1C2CCC1C(C(=O)O)C(O)C2 (configuration not stated),-1,-1,nt,-7,4,nt
Nc1ccc2cc(Br)ccc2c1,54*,8,-2,5,3,2
O=C(N/N=C/c1c(O)n(Cc2ccc(F)cc2)c(=O)[nH]c1=O)c1ccccc1O,35*,32*,-3,11,19,-3
O=P(O)(O)CN1CCNCCN(CP(=O)(O)O)CCNCC1,3,nt,nt,-3,12,nt
CCN(CC)CCO,2,-2,nt,-2,7,nt
O=C1NC(=O)C(=Cc2ccc(Oc3ccc([N+](=O)[O-])cc3)cc2)C(=O)N1,7,1,-2,4,3,-3
O=P(NS(=O)(=O)c1ccc(Br)cc1)(Oc1ccccc1)Oc1ccccc1,78*,4,-4,7,0,-3
COc1cccc(C2CCN(CC(=O)Nc3cc(Cl)ccc3OC)CC2O)c1 (configuration not stated),4,33*,0,-1,8,-3
COC(=O)C1=C(c2ccc(C(C)=O)cc2)C[C@@H]2CC[C@H]1N2C(=O)NCc1ccco1,-1,9,nt,-3,-2,nt
CCOCCCn1c(N)c(C(=O)Nc2sc3c(c2C(=O)OC)CCCC3)c2nc3ccccc3nc21,31*,2,-3,35*,52*,-5
CC(=O)c1c(O)n(-c2cccc(Cl)c2)c(=O)[nH]c1=O (tested in a mixture with another compound),7,5,-4,3,0,-2
COc1cc2c(cc1OC)C13CCN4CC5=CCOC(CC(=O)O)C(C5CC41)C3N2 (configuration not stated),2,nt,nt,6,8,nt
COC(=O)C1=C(c2ccc(C(C)=O)cc2)C[C@@H]2CC[C@H]1N2C(=O)NCc1ccc(C(F)(F)F)cc1,35*,1,nt,5,15,nt
CCN(CC)c1ccc(/C=C/[N+](=O)[O-])cc1,2,8,6.5*,13,10,3
COc1ccc(CN2C(=O)NC(=O)/C(=C/c3ccc([N+](=O)[O-])s3)C2=O)cc1,33*,31*,-1,63*,46*,1
CCOc1ccc(NC(=O)CCNC(=O)N2C[C@H]3C[C@@H](C2)c2cccc(=O)n2C3)cc1,0,1,0,3,4,-2
O=C1CC(=O)N(c2cccc(C(F)(F)F)c2)C(=O)N1,4,2,-1,0,7,0
O=c1[nH]c(=S)n(Cc2ccc(F)cc2)c(O)c1C=NCC1CCCO1 (configuration not stated),34*,1,-4,3,1,-3
O=C1NC(=O)N(c2ccccc2)C(=O)/C1=C/c1ccc(Sc2ccccc2)o1,60*,4,2,39*,6,-4
CC(C)OC(=O)c1c(N)n(CC2CCCO2)c2nc3ccccc3nc12 (configuration not stated),-2,2,-3,-3,-3,-3
SMILES,PAFAH1B2 inh,pPAFAH FP inh,IMP-1 inhibitor,PAFAH2 inh,PAFAH1B3 FP inh,VIM-2 inh
Cc1ccc(/C=C2\C(=O)NC(=S)N(c3ccc(F)cc3)C2=O)o1,3,nt,0,11,-2,-1
NC(=S)c1cn(C2OC(CO)C(O)C2O)c2ncnc(N)c12 (configuration not stated),4,2,12*,8,6,0
CC1CCC(C)(NS(=O)(=O)OCC(Cl)(Cl)Cl)CC1 (configuration not stated),45*,33*,0,9,7,-1
COC(=O)C(C)Oc1cc(C)cc2oc(=O)c3c(c12)CCC3 (configuration not stated),0,-1,-5,1,3,11*
COC(=O)C1=C(c2ccc(F)cc2OCc2ccccc2)C[C@@H]2CC[C@H]1N2C(=O)N1CCCC1,5,4,nt,-39,5,nt
Cc1cc(C)cc(N2C(=O)NC(=O)/C(=C\c3cccn3-c3ccc(Cl)cc3)C2=O)c1,43*,6,-2,39*,-2,-1
COc1cc2c(cc1OC)C(C(=O)NC(C)C)C1CCCCN1C2=O (configuration not stated),-1,-11,1,3,3,1
Cc1ccc(S(=O)(=O)N2CCN(C(=O)COC(=O)Cc3ccccc3)CC2)c(C)c1,7,31*,nt,24,1,nt
O=P(NS(=O)(=O)c1ccc(Cl)cc1)(Oc1ccccc1)Oc1ccccc1,84*,1,-4,-4,7,0
CCOC(=O)c1cccc([P+](=O)O)c1,3,3,-1,-5,5,-1
COc1cccc(N2C(=O)NC(=O)/C(=C/c3ccc4c(c3)Cc3ccccc3-4)C2=O)c1,4,3,-1,12,7,-1
COc1ccc(C2=NS(=O)(=O)N(C)C(C(=O)N3CCC4(CC3)OCCO4)=C2)cc1OC,3,4,-2,-2,10,-1
O=C1NC(=O)N(CCc2ccc(F)cc2)C(=O)/C1=C/c1ccco1,7,29*,0,-17,2,0
CCOC(=O)c1cc2c(cn1)[C@@H](CCO)NC2,3,nt,nt,5,-2,nt
O=C(c1ccc(N2CCCCC2)c([N+](=O)[O-])c1)N1CCC2(CC1)OCCO2,-1,34*,-1,7,3,-4
Cc1cc(OCC(=O)N[C@@H](Cc2ccccc2)C(=O)O)c2c3c(c(=O)oc2c1)CCCC3,18,4,-4,7,8,11*
CCOCCN1CCN(c2nnc3n2-c2ccc(Cl)cc2C(c2ccccc2Cl)=NC3)CC1,-5,-1,-4,4,9,-3
O=P(NS(=O)(=O)c1ccccc1)(Oc1ccccc1)Oc1ccccc1,23,-1,-2,5,7,-3
CC(C)[C@@]1(NC(=O)[C@@H]2C=C3c4cccc5[nH]cc(c45)C[C@H]3N(C)C2)O[C@@]2(O)[C@@H]3CCCN3C(=O)[C@H](Cc3ccccc3)N2C1=O,nt,nt,0,nt,nt,2
COC(=O)C1=C(c2ccc(OC(F)(F)F)cc2)C[C@@H]2CC[C@H]1N2C(=O)NCCc1ccccc1,3,30*,nt,-2,6,nt
